Test [1] concerns the target T1, Nucleotide-binding oligomerization domain-containing protein 1 (Homo sapiens, UniProt Q9Y239).
T1 sequence (Q9Y239 whole entry): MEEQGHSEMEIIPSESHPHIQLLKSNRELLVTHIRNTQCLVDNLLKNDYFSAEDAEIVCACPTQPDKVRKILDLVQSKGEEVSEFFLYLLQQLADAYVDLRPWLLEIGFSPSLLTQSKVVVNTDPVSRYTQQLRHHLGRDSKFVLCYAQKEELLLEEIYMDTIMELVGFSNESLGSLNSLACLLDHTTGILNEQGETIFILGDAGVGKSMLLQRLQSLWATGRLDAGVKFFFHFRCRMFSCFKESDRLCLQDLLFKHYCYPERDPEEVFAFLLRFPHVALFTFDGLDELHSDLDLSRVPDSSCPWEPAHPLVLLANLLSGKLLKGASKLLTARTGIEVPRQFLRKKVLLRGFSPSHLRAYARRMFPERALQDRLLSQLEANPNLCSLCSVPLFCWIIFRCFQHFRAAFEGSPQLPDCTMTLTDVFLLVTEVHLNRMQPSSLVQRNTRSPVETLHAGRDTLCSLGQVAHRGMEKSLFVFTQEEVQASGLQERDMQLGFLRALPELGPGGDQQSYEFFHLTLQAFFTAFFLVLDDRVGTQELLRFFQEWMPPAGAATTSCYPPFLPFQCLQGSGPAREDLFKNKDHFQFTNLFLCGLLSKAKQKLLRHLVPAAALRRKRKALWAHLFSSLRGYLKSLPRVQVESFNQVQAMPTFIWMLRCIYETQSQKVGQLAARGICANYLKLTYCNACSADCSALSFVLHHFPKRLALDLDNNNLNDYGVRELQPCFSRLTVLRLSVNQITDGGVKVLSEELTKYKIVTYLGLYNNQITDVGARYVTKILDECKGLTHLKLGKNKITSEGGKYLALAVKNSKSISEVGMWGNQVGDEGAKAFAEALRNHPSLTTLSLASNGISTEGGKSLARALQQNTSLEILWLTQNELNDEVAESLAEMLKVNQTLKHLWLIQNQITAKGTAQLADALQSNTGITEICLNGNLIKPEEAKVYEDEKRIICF
Kind of test: Agonist activity at human NOD-1 expressed in human HEK293 cells assessed as NF-kappaB induction by spectrophotometric analysis. Type of test: functional, cell-based. The essentials:
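HEK-Blue cells (HEK293 stably transfected with human Nod1 and an NF-κB/AP-1-inducible secreted alkaline phosphatase reporter) were kept in selection medium with zeocin and normocin. Cells at ~10^5 cells/mL were grown to confluency and then given graded compound concentrations. Supernatant sAP was read spectrophotometrically at 620 nm with an alkaline phosphatase-specific chromogen.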

Test [2] can be described thus: Upregulation of CD11b expression in human […] by flow cytometry. Type of test: functional, cell-based. In a few lines:
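Fresh anticoagulated human whole blood was incubated with graded compound dilutions for 1 h at 37°C, with saline negative controls. Samples were chilled 15 min, then stained with anti-CD11b/Mac-1 on ice for 30 min so only surface CD11b was labelled. Erythrocytes were lysed and leukocytes fixed, then washed. Flow cytometry in single-color PE mode acquired 20,000 gated events.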
(A flow cytometer gives signals particle by particle.)

A short description of test [3]: Upregulation of p38 MAPK expression in human […] by flow cytometry. Type of test: functional, cell-based. In a few lines:
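Fresh heparinized human whole blood was incubated with graded compound concentrations diluted in saline for 15 min at 37°C. Erythrocytes were lysed and leukocytes fixed in one step, then permeabilized in ice-cold methanol for 30 min. Cells were stained 60 min with PE anti-phospho-p38MAPK (pT180/pY182) or a PE IgG1 κ isotype control. Flow cytometry acquired 20,000 gated events.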

Test [4] has as its target Triggering receptor expressed on myeloid cells 1 (Homo sapiens) (UniProt Q9NP99). Kind of test: Induction of TREM-1-mediated activation of IL-6 signaling pathway in human PBMC at 20 ug/ml. In a few lines:
(§1)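 PBMCs were isolated from fresh heparin-anticoagulated human blood and stimulated with compound at 20 μg/mL for 2 h. Total RNA was extracted from treated and negative-control PBMC samples for transcriptomal profiling.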

For test [5] the target is unchanged. Kind of test: Induction of TREM-1-mediated dendritic cell maturation in human PBMC at 20 ug/ml. The essentials: as §1
Test [6] has as its system PBMC. The experiment in a line: Upregulation of interleukin 1F10 in human PBMC at 20 ug/ml after 2 hrs. Type of test: functional. The essentials: as §1
Test [7] relates to PBMC. Kind of test: Upregulation of interleukin 12B in human PBMC at 20 ug/ml after 2 hrs. It counts as functional. The essentials: as §1
Test [8] deals with PBMC. The experiment in a line: Upregulation of interleukin 1B in human PBMC at 20 ug/ml after 2 hrs. Type of test: functional. The essentials: as §1
Test [9] deals with PBMC. Kind of test: Downregulation of interleukin 31RA in human PBMC at 20 ug/ml after 2 hrs. It counts as functional. In a few lines:
as §1

In test [10] the target is Triggering receptor expressed on myeloid cells 1 (Homo sapiens) (UniProt Q9NP99). Kind of test: Induction of TREM-1-mediated activation of IL-9 signalling pathway in human PBMC at 20 ug/ml. In a few lines:
as §1

For test [11] the target is unchanged. Kind of test: Induction of TREM-1-mediated activation of communication between innate and adaptive immune cells in human PBMC at 20 ug/ml. Type of test: cell-based. The essentials: as §1
The target is the same in test [12]. The experiment in a line: Induction of TREM-1-mediated T-helper cell differentiation in human PBMC at 20 ug/ml. It counts as cell-based. The essentials:
as §1

Test [13] deals with PBMC. The experiment in a line: Upregulation of interleukin 1F9 in human PBMC at 20 ug/ml after 2 hrs. Type of test: functional. The essentials: as §1
Test [14] relates to PBMC. Kind of test: Upregulation of interleukin 18 in human PBMC at 20 ug/ml after 2 hrs. It counts as functional. The essentials: as §1
The target of test [15] is Triggering receptor expressed on myeloid cells 1 (Homo sapiens) (UniProt Q9NP99). Kind of test: Induction of TREM-1-mediated LXR/RXR activation in human PBMC at 20 ug/ml. The essentials:
as §1

The target is the same in test [16]. The experiment in a line: Induction of TREM-1-mediated activation of NF-kappaB signalling pathway in human PBMC at 20 ug/ml. The essentials: as §1
Test [17] relates to PBMC. The experiment in a line: Upregulation of interleukin 6 in human PBMC at 20 ug/ml after 2 hrs. Type of test: functional. The essentials: as §1
Test [18] has as its system PBMC. Kind of test: Upregulation of interleukin 20 in human PBMC at 20 ug/ml after 2 hrs. Type of test: functional. In a few lines:
as §1

For test [19], the system named is PBMC. The experiment in a line: Upregulation of interleukin 17A in human PBMC at 20 ug/ml after 2 hrs. Type of test: functional. In a few lines: as §1
In test [20] the test system is PBMC. The experiment in a line: Upregulation of interleukin 1RN in human PBMC at 20 ug/ml after 2 hrs. Type of test: functional. The essentials:
as §1

The test system of test [21] is PBMC. The experiment in a line: Upregulation of interleukin 10 in human PBMC at 20 ug/ml after 2 hrs. It counts as functional. The essentials:
as §1

Test [22] has as its system PBMC. Kind of test: Upregulation of interleukin 2RA in human PBMC at 20 ug/ml after 2 hrs. Type of test: functional. The essentials:
as §1

For test [23], the system named is PBMC. The experiment in a line: Upregulation of interleukin 19 in human PBMC at 20 ug/ml after 2 hrs. Type of test: functional. In a few lines: as §1
Test [24] deals with Triggering receptor expressed on myeloid cells 1 (Homo sapiens) (UniProt Q9NP99). Kind of test: Induction of TREM-1-mediated activation of IRF by cytosolic pattern recognition receptors in human PBMC at 20 ug/ml. In a few lines:
as §1

The test system of test [25] is PBMC. The experiment in a line: Upregulation of interleukin 1alpha in human PBMC at 20 ug/ml after 2 hrs. It counts as functional. The essentials: as §1
Test [26] deals with PBMC. The experiment in a line: Downregulation of interleukin 22RA1 in human PBMC at 20 ug/ml after 2 hrs. It counts as functional. In a few lines: as §1
The test system of test [27] is PBMC. Kind of test: Upregulation of interleukin 8 in human PBMC at 20 ug/ml after 2 hrs. It counts as functional. The essentials: as §1
Test [28] concerns the target Triggering receptor expressed on myeloid cells 1 (Homo sapiens) (UniProt Q9NP99). The experiment in a line: Induction of TREM-1-mediated activation of TNFR2 signalling pathway in human PBMC at 20 ug/ml. In a few lines: as §1
Test [29] shares this target. The experiment in a line: Induction of TREM-1-mediated activation of IL-10 signalling pathway in human PBMC at 20 ug/ml. In a few lines: as §1
Test [30] deals with PBMC. Kind of test: Upregulation of interleukin 22 in human PBMC at 20 ug/ml after 2 hrs. It counts as functional. In a few lines:
as §1

For test [31], the system named is PBMC. Kind of test: Downregulation of interleukin 1RAP in human PBMC at 20 ug/ml after 2 hrs. Type of test: functional. The essentials: as §1
For test [32], the system named is PBMC. The experiment in a line: Upregulation of interleukin 1F5 in human PBMC at 20 ug/ml after 2 hrs. It counts as functional. In a few lines: as §1
In test [33] the target is Triggering receptor expressed on myeloid cells 1 (Homo sapiens) (UniProt Q9NP99). The experiment in a line: Induction of TREM-1-mediated activation of PPAR signalling pathway in human PBMC at 20 ug/ml. The essentials:
as §1

In test [34] the test system is PBMC. Kind of test: Downregulation of interleukin 8RB in human PBMC at 20 ug/ml after 2 hrs. Type of test: functional. The essentials: as §1
The subject of test [35] is PBMC. Kind of test: Downregulation of interleukin 1RAPL1 in human PBMC at 20 ug/ml after 2 hrs. Type of test: functional. In a few lines: as §1
Test [36] concerns PBMC. Kind of test: Upregulation of interleukin 17RD in human PBMC at 20 ug/ml after 2 hrs. It counts as functional. In a few lines:
as §1

In test [37] the test system is PBMC. The experiment in a line: Upregulation of interleukin 3 in human PBMC at 20 ug/ml after 2 hrs. It counts as functional. In a few lines:
as §1

Test [38] addresses Triggering receptor expressed on myeloid cells 1 (Homo sapiens) (UniProt Q9NP99). Kind of test: Induction of TREM-1-mediated activation of p38 MAPK signalling pathway in human PBMC at 20 ug/ml. The essentials:
as §1

For test [39] the target is unchanged. Kind of test: Induction of TREM-1-mediated activation of IL12 signalling and production in human PBMC at 20 ug/ml. The essentials:
as §1

The test system of test [40] is PBMC. The experiment in a line: Upregulation of interleukin 24 in human PBMC at 20 ug/ml after 2 hrs. Type of test: functional. In a few lines:
as §1

Calls of active or inactive are those of the source. No cut-off for these calls is given here.

Sequence of Triggering receptor expressed on myeloid cells 1 (Homo sapiens) (Q9NP99 whole entry, looked up): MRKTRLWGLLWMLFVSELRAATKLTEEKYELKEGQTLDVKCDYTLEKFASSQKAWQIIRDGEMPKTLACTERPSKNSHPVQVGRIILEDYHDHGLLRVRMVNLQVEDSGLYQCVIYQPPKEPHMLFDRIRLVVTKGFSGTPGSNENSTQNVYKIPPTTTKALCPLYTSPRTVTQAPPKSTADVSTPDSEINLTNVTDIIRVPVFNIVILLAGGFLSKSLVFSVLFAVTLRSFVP

Turning to `CCCCCCCCCCCC(=O)N[C@H](CCC(=O)N[C@@H](CCCCN)C(=O)O)C(=O)O`, the EC50 (commonly the concentration giving half of the maximal effect) in test [1] came to 0.57 nM.
As to `CCCCCCCCCCCNC(=O)[C@H](N)CCC(=O)NC(CCCC(N)C(=O)O)C(=O)O` (some centres not stated), in test [1], the EC50 came to 0.826 nM.
For the molecule `CCCCCCCCCCCC(=O)N[C@H](CCC(=O)NC(CCCC(N)C(=O)O)C(=O)O)C(=O)O` (some centres not stated), the Activity entry in test [2] and in test [3] was “Dose-dependent effect” in each case. For the same molecule, in test [1], the EC50 was 0.027 nM.
Take `CCCCCCCCCCCCN(CCCCCCCCCCCC)[C@H](CCC(=O)NC(CCCC(N)C(=O)O)C(=O)O)C(=O)O` (some centres not stated): the outcome in test [4], in test [5], in [10], in test [11], in test [12] and in test [15] was Active. Besides, the outcome in [16], in test [24], in test [28], in [29], in test [33] and in [38] was Active. The outcome in test [39] was Active. In addition, the “fold change (FC)” value in the test with PBMC [6] stood at 2.05; in the test on PBMC [7] it was 6.13; in the test with PBMC [8], 4.14; with PBMC [9], 4.05; in the test on PBMC [13], 11.1; with PBMC [14], 2.03. The “fold change (FC)” value in the test on PBMC [17] is given as 29.54; in the test with PBMC [18], 4; in the test with PBMC [19], 10.56; in the test with PBMC [20] it was 4.94; with PBMC [21], 3.62; with PBMC [22], 3.57. In addition, the “fold change (FC)” value was 30.39 with PBMC [23]; 14.34 in the test on PBMC [25]; 3.69 in the test on PBMC [26]; 2.29 with PBMC [27]; 3.87 in the test on PBMC [30]; 2.02 with PBMC [31]. The “fold change (FC)” value turned out to be 3.15 in the test with PBMC [32]; 2.75 with PBMC [34]; 2.06 in the test with PBMC [35]; 3.17 with PBMC [36]; 5.99 in the test with PBMC [37]; 3.41 with PBMC [40]. The Activity entry in [2] and in test [3] was “Dose-dependent effect” throughout. Moreover, in [1], the EC50 turned out to be 0.0015 nM.
For `CCCCCCCCCCCC(=O)N[C@H](CCC(=O)NC(CCCC(N)C(=O)OCC)C(=O)OCC)C(=O)O` (some centres not stated), the EC50 in test [1] is 0.145 nM.
As to `CCCCCCCCCCCOC(=O)[C@H](N)CCC(=O)NC(CCCC(N)C(=O)O)C(=O)O` (some centres not stated), the 50% effective concentration (EC50) in [1] was found to be 0.066 nM.

These data come from ChEMBL document CHEMBL1687899, “Structure-activity relationships in nucleotide oligomerization domain 1 (Nod1) agonistic γ-glutamyldiaminopimelic acid derivatives” (J Med Chem, 2011).
